Laboratory results reported in ChEMBL document CHEMBL1143339, “Design and synthesis of amidoxime derivatives for orally potent C-alkylamidine-based antimalarial agents” (Bioorg Med Chem Lett, 2009).

Experiments:
[1] = tested on: Plasmodium vinckei petteri; assay: Antimalarial activity against Plasmodium vinckei petteri 279BY infected Swiss mice (Mus musculus) at daily peroral dose for 4 days; type: functional; details: po, 96 h
Summary of the method: (§1)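 Female Swiss mice infected iv with 10⁷ P. vinckei petteri 279BY parasites (about 0.5% parasitemia on day 1). Dosed ip or orally once daily on days 1–4 post-infection. Parasitemia read on day 5 and expressed as % of untreated control. Three mice per dose; mean ± SEM.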

Plasmodium falciparum = assay: Antimalarial activity after 48 hrs against chloroquine-sensitive Plasmodium falciparum Nigerian by [3H]hypoxanthine uptake; type: functional, organism-based
Summary of the method: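 IC50 against P. falciparum given as the mean of at least two independent experiments, each run in duplicate.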

[2] = tested on: Plasmodium vinckei petteri; assay: Antimalarial activity against Plasmodium vinckei petteri 279BY infected Swiss mice (Mus musculus) at daily intraperitoneal dose for 4 days; type: functional; details: ip, 96 h; summary of the method: as §1
[3] = tested on: Plasmodium vinckei petteri; assay: Antimalarial activity against Plasmodium vinckei petteri 279BY infected Swiss mice (Mus musculus) at 120 mg/kg/day peroral dose over 4 days; type: functional; details: route oral; summary of the method: as §1
[4] = tested on: Plasmodium vinckei petteri; assay: Antimalarial activity against Plasmodium vinckei petteri 279BY infected Swiss mice (Mus musculus) at 20 mg/kg/day intraperitoneal dose over 4 days; type: functional; summary of the method: as §1
[5] = tested on: Plasmodium vinckei petteri; assay: Antimalarial activity against Plasmodium vinckei petteri 279BY infected Swiss mice (Mus musculus) at 180 mg/kg/day peroral dose over 4 days; type: functional; details: route oral; summary of the method: as §1

| Compound | ED50 [1] | IC50 (Plasmodium falciparum) | ED50 [2] | Activity [3] | Activity [4] | Activity [5] |
| --- | --- | --- | --- | --- | --- | --- |
| N/C(CCCCCCCCCCCC/C(N)=N/O)=N\O | 120 mg/kg | 3.5 µM | – | – | – | – |
| CC(=O)O/N=C(/N)CCCCCCCCCCCCC(=N)NOC(C)=O | > 90 mg/kg | 1.4 µM | > 10 mg/kg | – | – | – |
| N=C(CCCCCCCCCCCC/C(N)=N\OC(=O)c1ccccc1)NOC(=O)c1ccccc1 | > 90 mg/kg | 1.1 µM | > 10 mg/kg | – | – | – |
| NC(=O)c1nc(CCCCCCCCCCCCc2noc(C(N)=O)n2)no1 | – | 7 µM | > 20 mg/kg | – | – | – |
| N#Cc1nc(CCCCCCCCCCCCc2noc(C#N)n2)no1 | – | 100 µM | > 20 mg/kg | – | – | – |
| CS(=O)(=O)O/N=C(/N)CCCCCCCCCCCCC(=N)NOS(C)(=O)=O | 40 mg/kg | 0.0025 µM | 7 mg/kg | – | – | – |
| O=c1[nH]c(CCCCCCCCCCCCc2nsc(=O)[nH]2)ns1 | > 120 mg/kg | 0.0175 µM | 20 mg/kg | 25% | 50% | – |
| O=c1[nH]c(CCCCCCCCCCCCc2noc(=O)[nH]2)no1 | 100 mg/kg | 9.2 µM | > 20 mg/kg | – | – | – |
| CO/N=C(/N)CCCCCCCCCCCCC(=N)NOC | 180 mg/kg | 6.8 µM | > 20 mg/kg | – | – | 50% |
| CCNC(=O)O/N=C(/N)CCCCCCCCCCCCC(=N)NOC(=O)NCC | 90 mg/kg | 0.18 µM | > 20 mg/kg | 80% | – | – |
| N=C(CCCCCCCCCCCC/C(N)=N\OC(=O)Nc1ccccc1)NOC(=O)Nc1ccccc1 | > 180 mg/kg | – | > 20 mg/kg | – | – | – |
| Cc1c(CCO)sc[n+]1CCCCCCCCCCCC[n+]1csc(CCO)c1C [ALBITIAZOLIUM BROMIDE] | – | 0.0022 µM | – | – | – | – |
| N=C(N)CCCCCCCCCCCCC(=N)N [TETRADECANEBIS(IMIDAMIDE)] | > 100 mg/kg | – | > 10 mg/kg | – | – | – |
